CaV13 FRET inh: Primary screen for inhibitors of IQ motif and Ca2+-dependent inactivation inhibitor domain binding in CACNA1D, Förster resonance energy transfer in living cells, …; actives 0.098% (n = 340,000); inhibition, % at 12.3 µM; HEK cells, CFP/YFP FRET ICDI-IQ, plate reader, 10 min; percent FRET-ratio fall versus neutral wells;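 active means mean replicate inhibition of at least 30% and at least 1% of replicates passing that level; inconclusive means only one of the two criteria is met; inactive means neither criterion is met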;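 further: 0% = median of the neutral control wells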
HSF1 activator: increases HSF-1 driven luciferase reporter signal. NIH3T3-HGL HSF-1 luciferase reporter, MG132, 8 h; 100% = twice DMSO control signal. activation, % at 9 µM. AID 504408. actives 1.7% (n = 300,000);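 active means mean replicate activation of at least 50% with a set share of replicates each reaching 50%; inconclusive means only one of those two conditions met; inactive means mean below 50% and too few replicates reaching it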;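 further: 0% = median of the neutral control wells and 100% = twice that signal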
N-glyco inh: N-linked glycosylation inhibition. D54 ERlucT glycosylation luciferase reporter, 24 h; percent of 100 nM tunicamycin response. reporter increase, % at 12.5 µM. actives 0.23% (n = 360,000). AID 588692;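 active means mean luciferase reporter signal, scaled so untreated is 0 and the glycosylation-blocking control 100, at or above a set limit in every replicate; inconclusive means mean reaches the limit but not every replicate does; inactive means mean below the limit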;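 further: luciferase carries N-glycosylation sites so blocking glycosylation raises the light; 0% = median of neutral control wells and 100% = median of 100 nM tunicamycin wells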
T cruzi repl: T. cruzi replication inhibition; inhibition, % (test concentration not listed); actives 1.4% (n = 300,000); T. cruzi beta-gal in NIH3T3, luminescence, 90 h;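 active means mean inhibition across valid replicates above about 55%, limit read from the data; inconclusive means mean below that limit but half or more replicates reach it; inactive means mean below it, under half of replicates reach it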;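 further: signal also drops with host cell toxicity which is not excluded here; 0% = plate median of DMSO wells and 100% = zero luminescence signal; higher percent means less beta-gal luminescence so fewer parasites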
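Incubation – ≥90 h infection period, 3 h prior cell attachment · System – NIH/3T3 fibroblasts plus reporter T. cruzi · Doses – compound pinned at 50 nL/well, DMSO · Read-out basis – percent inhibition of parasite-derived β-gal signal · Signal – luminescent β-galactosidase signal after 60 min lysis · Also added – 5000 T. cruzi trypomastigotes/well · Medium – Low-serum DMEM with 2% FBS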
PvdQ acylase: blocks Pseudomonas aeruginosa PvdQ acylase activity. inhibition, % at 10 µM. actives 0.063% (n = 340,000). purified PvdQ acylase, fluorescence plate reader; in the data active means inhibition above about 30%, passing the limit was not always enough; inconclusive means no clear call, values can overlap the other calls;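 further: 0% = vehicle neutral wells and 100% = reference inhibitor wells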
PfHsp90 yeast 2: growth inhibition of yeast expressing Plasmodium Hsp90; S. cerevisiae expressing PfHsp90, BacTiter-Glo ATP, 48 h; yeast lacking PDR1 and PDR3 efflux regulators; inhibition, % at 9.4 µM; actives 0.32% (n = 310,000);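 active means every replicate shows inhibition above about 80%, whatever the replicate mean, limit read from the data; inconclusive means mean inhibition reaches the set limit but some replicate falls short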;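 further: 0% = DMSO neutral controls and 100% = 20 µM radicicol positive controls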
* hit, by the source's call; ? = inconclusive; nt = no result given. This is a sample that favours compounds with a hit; in the whole collection about 3% have one here.

SMILES	CaV13 FRET inh	HSF1 activator	N-glyco inh	T cruzi repl	PvdQ acylase	PfHsp90 yeast 2
CCCN(CCC)C1CC(=O)N(Cc2ccccc2)C1=O (stereo not given)	nt	-40.7	2.1	2.3	-6.3	?
CCOC(=O)C1=CCC(c2ccc(N(CC)CC)cc2)N(S(=O)(=O)c2ccc(C)cc2)C1c1ccc([N+](=O)[O-])cc1 (stereo not given)	-6.0	nt	nt	nt	nt	nt
COCCCn1c(SCc2cccc(C(F)(F)F)c2)nc2cc(OC)c(OC)cc2c1=N	-5.2	-1.4	-3.0	57.7*	-11.7	nt
COc1cc(NC(=O)COC(=O)/C=C/c2c(C)nn(-c3ccc(F)cc3)c2Cl)cc(OC)c1	-14.4	15.0	-1.9	60.0*	-9.5	-6.5
CCOC(=O)N[C@@H](Cc1cccnc1)C(=O)N1CCC[C@H]1C(=O)NC1CCCC1	-2.7	nt	nt	nt	nt	nt
O=C(NNC(=O)c1cccc(S(=O)(=O)Nc2ccccc2F)c1)c1ccncc1	-7.4	nt	0.8	nt	nt	nt
Cc1cc(NCCN2CCOCC2)n2nc(C)c(-c3ccccc3)c2n1	nt	-11.0	4.4	22.3	-9.5	-5.5
c1ccc(N2CCN(c3cnc4ccccc4n3)CC2)cc1	-3.5	74.8*	-11.1	3.2	-10.7	3.5
Cc1ccccc1C(=O)N[C@H](C(=O)N1CCC[C@H]1C(=O)NCCc1ccccc1Cl)C(C)C	-3.3	nt	nt	nt	nt	nt
CCN(CC)c1ncnc2c1ncn2[C@H]1CN(Cc2ccc3c(c2)OCO3)C[C@@H](CO)O1	-8.9	nt	0.7	nt	nt	nt
CC1CCCN(CCCNC(=O)c2cc3c(Cl)nc4ccccc4c3s2)C1 (stereo not given)	-4.3	2.6	?	76.8*	-15.4	-9.0
Nc1ccn([C@@H]2O[C@H](C(=O)N[C@H](Cc3ccccc3)C(=O)N3CCN(C(=O)N4CCOCC4)CC3)[C@@H](O)[C@H]2O)c(=O)n1	-3.4	nt	nt	nt	nt	nt
Cc1cccc(N2C(=O)/C(=C\c3ccc(OC(F)F)cc3)c3ccccc3C2=O)c1	-4.9	11.3	2.9	-1.1	6.2	97.3*
CCCc1cc(=O)oc2c(C)c(OCC(=O)NCCCn3ccnc3)ccc12	-4.2	6.0	1.1	-6.4	-3.0	0.7
CCOc1ccc(C(=O)COC(=O)CNC(=O)C2CCCCC2)cc1	-2.0	nt	2.3	nt	-2.3	13.1
CCC(C)n1cnc2c(c1=O)c1nc3ccccc3nc1n2Cc1ccc(OC)cc1 (stereo not given)	-5.2	104.2*	4.0	40.5	-7.0	-38.0
Cc1cc(N2CCN(C(=O)OC(C)(C)C)C[C@@H]2C)ccc1N1CCN(Cc2ccccc2)[C@@H](C)C1	-7.8	nt	nt	nt	nt	nt
O=[N+]([O-])c1ccc(CN2CCN(c3ccc(Cl)cc3)CC2)o1	-5.3	2.3	4.5	59.3*	9.6	-1.2
COc1ccc(NC(=O)c2ccc3c(c2)N(C)CCS3)cc1	-4.8	14.1	-5.7	16.9	-8.3	-24.8
Cc1cc2oc(=O)cc(CNc3ccccc3F)c2cc1O	-3.8	-16.3	2.4	58.6*	-5.2	12.7
CC1=C(n2ccnc2)CCC1=O	-5.6	-3.6	86.4*	4.8	-0.7	24.8
CCCCN1C(=O)Cc2c1nc(N)c1c(N)nc(N(CCC)CCC)c(C#N)c21	-4.8	2.5	-1.3	74.1*	9.8	-36.6
Oc1ccc(Nc2nc(N3CCCC3)c3ccccc3n2)cc1	-4.7	-2.2	53.2*	59.1*	8.7	-9.4
Cc1ccc(Cn2nc(C)c(NC(=O)CCCn3nc([N+](=O)[O-])c(Cl)c3C)c2C)cc1	-3.5	36.6	-1.2	38.8	12.6	-0.7
O=c1[nH]ncc(NCCc2ccccc2)c1Cl	-5.0	-10.0	0.5	-13.2	-7.5	-0.9
SMILES	CaV13 FRET inh	HSF1 activator	N-glyco inh	T cruzi repl	PvdQ acylase	PfHsp90 yeast 2
c1cnc2c(OCc3nc4ccccc4[nH]3)cccc2c1	-10.1	67.5*	-2.5	-3.7	-9.2	-25.4
COc1ccccc1Cc1c(-c2ccc(F)cc2)nc2c3ccccc3ccn12	-6.9	nt	nt	nt	nt	nt
CC(C)C[C@H]1COc2cc(Br)ccc2S(=O)(=O)N1Cc1cccc(Cl)c1	-5.5	nt	nt	nt	nt	nt
O=C(Cc1ccccc1)NC(NC(=S)Nc1cc(Cl)ccc1Cl)C(Cl)(Cl)Cl (stereo not given)	-3.5	9.5	-2.2	-7.4	-11.9	39.6
CC1CCN(C(=O)c2ccc3c(Cl)c4c(nc3c2)CCCC4)CC1	-4.1	302.3*	0.4	-47.7	3.9	15.3
Cc1cccc(S(=O)(=O)N2CCC[C@H]2C(=O)N2CCC[C@@H]2C(=O)NCc2ccccc2)c1	-5.8	nt	nt	nt	nt	nt
C/C=C/c1ccc(OCCCCN2CC(C)CC(C)C2)c(OC)c1 (stereo not given)	-1.0	-17.1	-2.3	54.7*	-6.6	22.3
COc1ccc(C(=O)c2[nH]c(N)c(C(=O)c3c[nH]c4ccccc34)c2-c2ccc(F)c(OC)c2)cc1	-17.4	nt	nt	nt	nt	nt
Cc1ccc(OCC(=O)O/N=C(\N)c2ccccn2)cc1	-4.7	56.6*	-0.8	-18.5	-1.2	16.0
O=c1[nH]c(COc2ccc(Cl)cc2Cl)nc2ccccc12	-1.6	84.8*	-3.2	7.7	-3.6	-3.5
CCCCN(C=O)c1c(CC)nc2ccc(C(=O)N(C)Cc3ccco3)cn12	0.7	nt	0.9	nt	nt	nt
CC(=O)Nc1ccc(NC(=O)c2ccc(NS(=O)(=O)c3cc(C(C)(C)C)cc(C)c3C)cc2)cc1	-5.0	109.9*	0.4	-4.6	-6.1	-2.0
COc1ccc(NC(=O)CSc2ccc3c4c(cccc24)C(=O)c2ccccc2-3)cc1	-5.7	58.5*	0.9	34.4	-10.3	-72.1
COc1cccc(CNC(=O)CN2C(=O)CC(c3ccccc3)=Nc3ccccc32)c1	3.3	-4.2	0.4	4.9	-5.5	-12.7
C#CCNC(=O)C[C@H]1C[C@@]2(C(=O)OC)C(=C[C@H](C3CCCC3)O[C@@H]2C)N(Cc2ccccc2)C1=O	-8.3	nt	nt	nt	nt	nt
Cc1cc2nc(-c3ccc(Cl)cc3)c(CC3CCCCC3)n2c(C)c1Br	-5.4	nt	nt	nt	nt	nt
Cc1ccc(NC(=S)Nc2cccc3cnccc23)c(C)c1	-11.6	72.6*	5.6	-9.5	-2.6	1.4
Clc1ncnc2scc(C3COc4ccccc4O3)c12 (stereo not given)	-8.2	57.8*	3.5	10.1	-9.1	6.5
O=[N+]([O-])c1cc(CN2CCCC2)ccc1Sc1ccc(Cl)cc1	-0.2	-12.9	-3.5	62.4*	-11.2	-19.8
CCNC(=O)C1CCCN(Cc2cc(-c3ccccc3)on2)CC1 (stereo not given)	-6.5	nt	-2.6	nt	nt	nt
CCOC(=O)C1(C)CCN1C(=O)c1ccccc1 (stereo not given)	-10.2	nt	0.8	nt	nt	nt
CCN1CCN(c2ccc(S(=O)(=O)N3CCCCC3)cc2NC(=O)c2ccc([N+](=O)[O-])o2)CC1	nt	9.0	-14.1	60.3*	-4.7	-9.2
C/C(=N\NC(N)=S)C1=CCC2C3CC[C@H]4CC(O)CC[C@]4(C)C3CC[C@]12C (stereo not given in full)	-4.2	51.5*	-1.1	60.5*	12.2	-17.3
COc1ccc(Cl)cc1S(=O)(=O)Nc1ccc2c(c1)n(C)c(=O)n2C	-7.7	5.4	58.3*	nt	-8.5	-11.7
Cc1cccc2c1-c1sc(C(=O)Nc3nccs3)cc1CO2	-4.9	55.9*	-1.7	-9.2	-8.7	-14.4
CCOC(=O)C1CSCCS(=O)(=O)N1Cc1cccc(Cl)c1 (stereo not given)	-6.3	nt	nt	nt	nt	nt

Source: PubChem BioAssay
